Data: ChEMBL document CHEMBL1152331, “seco-Abietane diterpenoids, a phenylethanoid derivative, and antitubercular constituents from Callicarpa pilosissima” (2009)
Values after ≈ are worked out from the molar mass of the structure shown.

System: Mycobacterium tuberculosis
Experiment: Antitubercular activity against Mycobacterium tuberculosis H37Rv after 2 weeks
Type: functional
Settings: 336 h
In short: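 Agar proportion method on Middlebrook 7H10 with OADC; compound mixed into agar at 50-56 °C by serial dilution, final 100 to 0.8 µg/mL, poured into quadrant plates. Inoculum in 7H9 broth adjusted to McFarland no. 1, then diluted 10-2; 33 µL per quadrant. Incubated 35 °C, 10% CO2, 2 weeks; MIC read. Ethambutol as positive control.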

With `COc1cc2oc(-c3ccc(O)cc3)c(OC)c(=O)c2c(O)c1OC` [PENDULETIN] the MIC was 157 µM (≈ 54.1 µg/mL).

With `CC[C@H](CC[C@@H](C)[C@H]1CC[C@H]2[C@@H]3CC=C4CC(=O)CC[C@]4(C)[C@H]3CC[C@]12C)C(C)C` [BETA-SITOSTENONE] the MIC was > 300 µM.

`C=C(C)[C@@H]1CCC2=C(CCC(C(C)C)=C2)[C@@]1(C)CCC(=O)OC` was tested, and the MIC was 38 µM (≈ 12 µg/mL).

With `CC(C)c1ccc2c(c1)C(=O)C[C@H]1C(C)(C)CCC[C@]21C` the MIC was > 300 µM.

Work on `CC(C)=CCC/C(C)=C/CC/C(C)=C/CC/C=C(\C)CC/C=C(\C)CCC=C(C)C` [SQUALENE] yielded an MIC of 122 µM (≈ 50.1 µg/mL).

With `C=C(C)[C@@H]1CCC2=C(C(=O)C=C(C(C)C)C2=O)[C@@]1(C)CCC(=O)O` [CALLICARPIC ACID B] the MIC was 63.6 µM (≈ 21 µg/mL).

In the case of `C=C(C)[C@@H]1CC=C2C=C(C(C)C)CC[C@]2(O)[C@@]1(C)CCC(=O)O` [9R-HYDROXYCALLICARPIC ACID A], the MIC is reported as 113 µM (≈ 36 µg/mL).

For `COc1ccc(-c2cc(=O)c3c(O)cc(O)cc3o2)cc1` [ACACETIN], the MIC was 282 µM (≈ 80.1 µg/mL).

Work on `CC[C@@H](CO)NCCN[C@@H](CC)CO` [ETHAMBUTOL] yielded an MIC of 30.6 µM (≈ 6.25 µg/mL).

For `C=C(C)[C@@H]1CCc2cc(C(C)C)ccc2[C@@]1(C)CCC(=O)OC`, the MIC was 153 µM (≈ 48.1 µg/mL).

With `COc1ccc(-c2oc3cc(OC)c(OC)c(O)c3c(=O)c2OC)cc1O` [CASTICIN] the MIC was 214 µM (≈ 80.1 µg/mL).

For `CCCCCCCCCCCCCCCCCC(=O)O` [STEARIC ACID], the MIC was > 300 µM.

For `CCCCCCCCCCCCCC(=O)OCCc1ccc(O)cc1`, the MIC was > 300 µM.

Work on `CC(C)c1ccc2c(c1)CC[C@H]1C(C)(C)C(=O)CC[C@]21C` yielded an MIC of 148 µM (≈ 42.1 µg/mL).

In the case of `COc1ccc(-c2oc3cc(OC)c(OC)c(OC)c3c(=O)c2OC)cc1OC` [HEXAMETHOXYFLAVONE], the MIC is reported as 179 µM (≈ 72.1 µg/mL).

`C=C(C)[C@@H]1CC=C2C=C(C(C)C)CC[C@@H]2[C@@]1(C)CCC(=O)O` [CALLICARPIC ACID A] showed an MIC of 238 µM (≈ 72.1 µg/mL).

Molecule `COc1ccc(-c2oc3cc(OC)c(OC)c(O)c3c(=O)c2OC)cc1OC` [ARTEMETIN] has an MIC of 186 µM (≈ 72.1 µg/mL).

Work on `COc1cc([C@H]2OC[C@@H]3C(=O)OC[C@@H]32)cc(OC)c1O` yielded an MIC of 257 µM (≈ 72.1 µg/mL).
